RGS4 inh – RGS4 inhibitors, primary screen, cell-based, HEK293 M3R inducible RGS4, calcium flux; Regulator of G-protein signaling 4 (Homo sapiens), P49798; Fluo-4 calcium flux; active compounds read high; triggered by carbachol at its EC20; B-score at 10 µM; 0.45% of 310,000 active;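 active = B-score, a plate-corrected calcium signal, over three deviations above library mean, with baseline fluorescence within five deviations of library mean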;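 also: RGS4 expression induced by doxycycline in cells with stable M3 receptor; B-score is computed from the integrated fluorescence ratio over baseline after carbachol; higher B-score means a larger calcium signal and so more RGS4 inhibition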
Target sequence (P49798 whole entry, looked up): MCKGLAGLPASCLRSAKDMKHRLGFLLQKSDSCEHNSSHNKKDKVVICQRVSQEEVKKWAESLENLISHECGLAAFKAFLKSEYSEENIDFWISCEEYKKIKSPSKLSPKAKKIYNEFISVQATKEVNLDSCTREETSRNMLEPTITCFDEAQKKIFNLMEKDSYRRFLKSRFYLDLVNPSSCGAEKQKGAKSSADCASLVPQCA
MrgX1 antagonist – antagonists of human MrgX1 receptor, primary screen, HEK293 cells, Fluo-4 calcium flux. Mas-related G-protein coupled receptor member X1 (Homo sapiens), Q96LB2. BAM8-22 antagonism; active compounds read low. B-score at 10 µM. 1.3% of 310,000 active;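 active = calcium-response B-score plate-corrected more than 3 library SD below zero, starting fluorescence within 5 deviations, no agonist response on first addition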;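 also: peak minus trough fluorescence over baseline after final BAM8-22 challenge near maximal dose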
Target sequence (Q96LB2 whole entry, looked up): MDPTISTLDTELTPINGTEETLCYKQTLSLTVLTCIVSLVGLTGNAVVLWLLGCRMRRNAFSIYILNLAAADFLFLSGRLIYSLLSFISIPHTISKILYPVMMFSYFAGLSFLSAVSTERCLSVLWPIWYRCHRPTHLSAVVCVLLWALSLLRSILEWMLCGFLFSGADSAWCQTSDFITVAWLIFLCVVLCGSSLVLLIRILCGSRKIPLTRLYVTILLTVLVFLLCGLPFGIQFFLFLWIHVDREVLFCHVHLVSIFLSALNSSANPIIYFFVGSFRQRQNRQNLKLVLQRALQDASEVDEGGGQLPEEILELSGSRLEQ
MrgX1 ag – agonists of human MrgX1 receptor, primary screen, HEK293 cells, Fluo-4 calcium flux; Fluo-4 calcium fluorescence, agonist mode; active compounds read high; B-score at 10 µM; 0.44% of 310,000 active;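 active = calcium response B-score plate-corrected fluorescence ratio at least 3 library SD, with starting fluorescence B-score inside 5 SD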
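Test system: Stable human MrgX1 HEK293 cell line | Schedule: Overnight plating before 1 h dye loading | Read-out basis: Baseline-normalised fluorescence change ratio, B-scored | Detection: Kinetic calcium dye fluorescence, Fluo-4 NW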
MrgX1 PAM – positive allosteric modulators of MrgX1, primary screen, HEK293 cells, Fluo-4 calcium flux; 0.63% of 310,000 active; B-score at 10 µM; FDSS; active compounds read high;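 active = plate-corrected calcium response at least 3 library SD above typical, normal starting fluorescence, not activating the receptor alone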;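 also: compound read alongside a low EC10 to EC30 dose of BAM8-22 agonist; peak minus trough fluorescence over baseline measured at the second addition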
RGS4 act – RGS4 potentiators or activators, primary screen, cell-based, HEK293 M3R inducible RGS4, calcium flux | 0.92% of 310,000 active | B-score at 10 µM | carbachol calcium flux Fluo4; active compounds read low | AID 463111, 2010;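 active = B-score of the integrated calcium signal more than 4 SD below the library mean, with starting fluorescence not abnormally high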;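 also: negative B-score means reduced calcium response which marks RGS4 activation or potentiation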
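System – HEK293 FlpIn-TREx cells, stable M3R, doxycycline-inducible RGS4 · Reagent – ECmax carbachol challenge · Times – compound preincubation 20 min at room temperature before agonist · Technique – Fluo4 fluorescence kinetic imaging of calcium · Measure – B score of integrated Fluo4 ratio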
MrgX1 ant reconf – MrgX1 receptor antagonists, duplicate retest, confirmation, HEK293 cells, Fluo-4 calcium flux; remaining BAM8-22 calcium response % of control (active compounds read low), % at 10 µM; shares compounds with MrgX1 antagonist; BAM8-22 calcium flux; active compounds read low; 19% of 2,300 active;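 active = remaining agonist calcium response no higher than 100% minus 3 SD of agonist-only control wells, with starting fluorescence near control levels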;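 also: agonist BAM8-22 given at a near maximal EC90 to ECmax level; peak minus minimum fluorescence divided by baseline after agonist addition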
HEK293 Ca flux – nonspecific calcium signal in parental HEK293, confirmation, counter-screen for MrgX1 antagonist project, parental HEK293 cells, Fluo-4 calcium flux | shares compounds with MrgX1 antagonist | Fluo-4 calcium fluorescence, FDSS | fluorescence ratio F(max-min)/F0 at 10 µM | 2% of 4,000 active;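 active = duplicate-averaged calcium fluorescence ratio at least three times the standard deviation of buffer wells, a nonspecific response in parental cells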
HEK293 Ca counter – calcium response in parental HEK293 cells, primary screen, counter-screen for MrgX1 allosteric activator project, cell-based, Fluo-4 calcium flux, duplicate | shares compounds with MrgX1 antagonist | Fluo-4 fluorescence ratio; active compounds read high | fluorescence ratio F(max-min)/F0 at 10 µM | 0.4% of 4,000 active | AID 624114, 2012;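 active = calcium fluorescence ratio, averaged over duplicates, at least 3 SD of the buffer-well ratio, meaning a nonspecific response in receptor-free cells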;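 also: untransfected parental HEK293 lacking MrgX1 used as counterscreen for MrgX1 allosteric activators; fluorescence change taken during the second addition on a kinetic imager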
HEK293 Ca cntr2 – calcium response in parental HEK293 cells, primary screen, counter-screen for MrgX1 agonist project, cell-based, Fluo-4 calcium flux, duplicate, agonist mode; Fluo-4 calcium fluorescence (FDSS); active compounds read high; AID 624115, 2012; fluorescence ratio F(max-min)/F0 at 10 µM; 8.7% of 4,000 active; shares compounds with MrgX1 antagonist;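 active = calcium fluorescence ratio at least three times the spread of buffer wells, meaning a non-specific response in parental cells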
An asterisk follows results filed as active; i = inactive; nt = no result shown. Most compounds without a hit are left out; they make up all but 3.5% or so of the library.

SMILES | RGS4 inh | MrgX1 antagonist | MrgX1 ag | MrgX1 PAM | RGS4 act | MrgX1 ant reconf | HEK293 Ca flux | HEK293 Ca counter | HEK293 Ca cntr2
Cc1cccc(N2CCN(C(=O)c3ccc(N4CCCC4=O)cc3)CC2C)c1 (stereo unspecified) | i | -4.89* | i | i | i | i | i | i | i
O=C(Nc1ccncc1)c1cncc(Br)c1 | i | -5.45* | i | i | i | i | i | i | i
COc1ccc(C=O)c2[nH]c3c(Cl)ncnc3c12 | i | nt | nt | nt | i | nt | nt | nt | nt
CCOC(=O)/C(C#N)=C\c1cn(C)c2ccccc12 | i | i | i | i | i | nt | nt | nt | nt
O=C(O)c1ccc2c(c1)SC1=NS(=O)(=O)CCN12 | i | -14.3* | i | i | i | i | i | i | i
NC(=O)CSc1nnc(Cc2ccc3c(c2)OCO3)n1C1CCCCC1 | i | -4.58* | i | i | i | i | i | i | 54.8*
CC1Cc2ccccc2N1S(=O)(=O)c1cccc(C(=O)Nc2cccnc2)c1 (stereo unspecified) | i | -4.6* | i | i | i | i | i | i | i
O=C(c1cnn2c(C(F)F)cc(-c3ccccc3)nc12)N1CCc2ccccc21 | i | -4.73* | i | i | i | i | i | i | i
CCOc1cc(/C=C2\C(=N)N3N=C(C)SC3=NC2=O)ccc1OCCOc1cccc(OC)c1 | i | i | i | i | i | nt | nt | nt | nt
CCOc1ccc(NC(=O)CN(C)C(=O)C2=COCCO2)cc1OCC | i | i | i | i | i | nt | nt | nt | nt
CCCCCOC(=O)Cc1c(O)c2ccccc2[nH]c1=O | i | -7.93* | i | i | i | i | i | i | i
CCN(Cc1ccccc1)C(=O)CSc1nc(C)cc(=O)[nH]1 | i | i | i | i | i | nt | nt | nt | nt
CCOC(=O)Cc1nnc(Nc2cccc(O)c2)c2ccccc12 | i | -6.32* | i | i | i | i | i | i | i
O=C(CS(=O)(=O)c1c[nH]c2ccccc12)NC1CCCCC1 | i | -10.4* | i | i | i | i | i | i | i
COc1cc2c(cc1NC(=O)Nc1ccc(F)cc1)oc1ccccc12 | i | i | i | i | i | nt | nt | nt | nt
O=C(Cn1c(C(F)(F)F)nc2ccccc21)Nc1ccccc1C(=O)O | i | -5.83* | i | i | i | i | i | i | i
O=C(Nc1ccc2cn[nH]c2c1)c1ccc(Cl)c(S(=O)(=O)N2CCOCC2)c1 | i | i | i | i | i | nt | nt | nt | nt
CCN(CC(=O)NC(C)(C)C)Cc1cc(=O)n2c(-c3ccccc3)csc2n1 | i | -4.72* | i | i | i | i | i | i | i
CCOc1ccc(-c2nnc3n2N=C(c2ccc(OC)cc2)CS3)cc1 | i | i | i | i | i | nt | nt | nt | nt
O=C(CCNS(=O)(=O)c1ccc(Br)cc1)NCc1ccco1 | i | i | i | i | i | nt | nt | nt | nt
Cc1ccc(S(=O)(=O)N(CC(=O)Nc2ccccc2C(=O)O)c2ccccc2)cc1 | i | i | i | i | i | nt | nt | nt | nt
Cc1cc(C)c(OCC(O)CN2CCN(C(=O)c3ccccc3)CC2)c(C)c1 (stereo unspecified) | i | i | i | i | i | nt | nt | nt | nt
Cc1ccc(C(C(=O)NC2CCCC2)N(Cc2ccc(F)cc2)C(=O)c2csnn2)o1 (stereo unspecified) | i | -4.57* | i | i | i | i | i | i | i
O=C(CNS(=O)(=O)c1cccc2nsnc12)NCc1ccc(Cl)cc1 | i | -7.31* | i | i | i | 60.5%* | i | i | i
O=C(NCc1cn2ccsc2n1)c1c(F)cccc1Cl | i | -4.96* | i | i | i | i | i | i | i
SMILES | RGS4 inh | MrgX1 antagonist | MrgX1 ag | MrgX1 PAM | RGS4 act | MrgX1 ant reconf | HEK293 Ca flux | HEK293 Ca counter | HEK293 Ca cntr2
NS(=O)(=O)c1ccc(NC(=O)c2cccc(N3C(=O)c4ccccc4C3=O)c2)cc1 | i | i | i | i | i | nt | nt | nt | nt
CC(C)(C)c1ccc(C(=O)NCC(=O)N/N=C/c2cccnc2)cc1 | i | i | i | i | i | nt | nt | nt | nt
CCn1cc(C(=O)NC2CC(C)(C)Cc3c2cnn3-c2cccc(F)c2)cn1 (stereo unspecified) | i | i | i | i | i | nt | nt | nt | nt
Cc1c2ccccc2nc2ccccc12 | i | i | i | i | i | nt | nt | nt | nt
O=C(Nc1ncc2c(n1)-c1ccccc1CC2)c1ccc(Cl)cc1 | i | -5.19* | i | i | i | i | i | i | i
CC(C(=O)N1CCN(Cc2ccc3c(c2)OCO3)CC1)n1cc([N+](=O)[O-])cn1 (stereo unspecified) | i | i | i | i | i | nt | nt | nt | nt
COc1ccc(-c2csc3ncnc(N4CCN(CCO)CC4)c23)cc1 | i | i | i | i | i | nt | nt | nt | nt
COC(=O)C1=C(CN2CCSCC2)NC(=O)NC1c1cc(C)ccc1C (stereo unspecified) | i | -5.6* | i | i | i | i | i | i | i
COc1ccc(S(=O)(=O)N2CCOC2CNC(=O)C(=O)NCc2ccco2)cc1OC (stereo unspecified) | i | i | i | i | i | nt | nt | nt | nt
Cc1nc(Cc2nnc(SC(C)C(=O)Nc3cccc(C#N)c3)o2)cs1 (stereo unspecified) | i | -5.87* | i | i | i | i | i | i | i
Cc1ccnc(NS(=O)(=O)c2ccc(NC(=O)Cc3ccccc3)cc2)n1 | i | i | i | i | i | nt | nt | nt | nt
Cc1ccsc1C(=O)N1CCc2ccccc2C1 | i | i | i | i | i | nt | nt | nt | nt
